Assay results taken from article PMC3689924 (Pharmacology, 2012).
pEC50: −log10 of the molar value. “And” between values parts separate entries of the source, which are not always exact repeats. Equal values may be shown once. “Also recorded” adds a separate entry of the source. Read-outs that look alike come from different tables or passages of the source.

Legend:
[1] = system: Pgp; conditions: 2 mg/kg dose; cited from earlier work
[2] = system: Pgp at the human BBB; conditions: cited from earlier work
[3] = system: breast cancer resistance protein (BCRP); conditions: at low concentrations; cited from earlier work
[4] = system: Pgp; conditions: at low concentrations; cited from earlier work
[5] = format: in vitro ADME, human; conditions: for TQD concentration in plasma after storage: mean±SD of four determinations
Procedure, shortened: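 Plasma was spiked at 0.1, 0.5 and 2.0 μg/ml and split into 16 aliquots per level. Four aliquots were analysed by HPLC at once as the baseline. The rest were stored 24 h, 1 month or 3 months at RT, 4°C, −20°C or −80°C, then quantified. Results are given as mean of four determinations and percent of baseline; stability criterion was 95%.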

[6] = format: in vivo, human; conditions: for t½: terminal elimination
Procedure, shortened: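 Healthy males (n=5 per dose group). Vehicle stock of 20% ethanol/80% propylene glycol, diluted to 0.6 mg/ml in 5% dextrose, infused i.v. at 375 ml/h to target dose. Heparinised blood taken pre-dose, at 25/50/75% and end of infusion, then to 1440 min. Plasma methanol-precipitated, C18 HPLC-MS, calibration 0.005–5 μg/ml, LLOQ 5 ng/ml. Cmax observed; AUC0-n, Vss, CL, t½ calculated.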

[7] = Safety and tolerability of single i.v. doses of TQD in healthy volunteers; format: in vivo, human
Procedure, shortened: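 15 healthy males were given single i.v. infusions at 4, 6 or 8 mg/kg and kept on the ward under continuous observation until 24 h after infusion end. Blood pressure, heart rate and ECG were recorded repeatedly over the first 24 h. Monitoring included clinical chemistry, coagulation, haematology and adverse events. Physical examination, vital signs, AE check, and blood and urine analysis were repeated within one week.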

[8] = 4 mg/kg BW i.v. infusion, individual subjects 1-5
[9] = 6 mg/kg BW i.v. infusion, individual subjects 6-10
[10] = 8 mg/kg BW i.v. infusion, individual subjects 11-15
[11] = single i.v. doses up to 8 mg/kg BW

percent of baseline ([5]; 0.1 μg/ml, 4°C, 1 month): 7.2%
TQD concentration in plasma after storage ([5]; 0.1 μg/ml, 4°C, 1 month): 0.007 ± 0.001 µg/mL
percent of baseline ([5]; 0.1 μg/ml, 4°C, 3 months): 3.1%
TQD concentration in plasma after storage ([5]; 0.1 μg/ml, 4°C, 3 months): 0.003 ± 0.000 µg/mL
percent of baseline ([5]; 0.1 μg/ml, 4°C, 24 h): 99%
TQD concentration in plasma after storage ([5]; 0.1 μg/ml, 4°C, 24 h): 0.099 ± 0.003 µg/mL
percent of baseline ([5]; 0.1 μg/ml, RT, 1 month): 8.6%
TQD concentration in plasma after storage ([5]; 0.1 μg/ml, RT, 1 month): 0.008 ± 0.000 µg/mL
percent of baseline ([5]; 0.1 μg/ml, RT, 3 months): 3.0%
TQD concentration in plasma after storage ([5]; 0.1 μg/ml, RT, 3 months): 0.003 ± 0.000 µg/mL
percent of baseline ([5]; 0.1 μg/ml, RT, 24 h): 100%
TQD concentration in plasma after storage ([5]; 0.1 μg/ml, RT, 24 h): 0.10 ± 0.004 µg/mL
percent of baseline ([5]; 0.1 μg/ml, −20°C, 1 month): 73.9%
TQD concentration in plasma after storage ([5]; 0.1 μg/ml, −20°C, 1 month): 0.073 ± 0.005 µg/mL
percent of baseline ([5]; 0.1 μg/ml, −20°C, 3 months): 40.8%
TQD concentration in plasma after storage ([5]; 0.1 μg/ml, −20°C, 3 months): 0.041 ± 0.004 µg/mL
percent of baseline ([5]; 0.1 μg/ml, −20°C, 24 h): 100%
TQD concentration in plasma after storage ([5]; 0.1 μg/ml, −20°C, 24 h): 0.10 ± 0.002 µg/mL
percent of baseline ([5]; 0.1 μg/ml, −80°C, 1 month): 78.1%
TQD concentration in plasma after storage ([5]; 0.1 μg/ml, −80°C, 1 month): 0.078 ± 0.006 µg/mL
percent of baseline ([5]; 0.1 μg/ml, −80°C, 3 months): 69.1%
TQD concentration in plasma after storage ([5]; 0.1 μg/ml, −80°C, 3 months): 0.069 ± 0.005 µg/mL
percent of baseline ([5]; 0.1 μg/ml, −80°C, 24 h): 98%
TQD concentration in plasma after storage ([5]; 0.1 μg/ml, −80°C, 24 h): 0.098 ± 0.003 µg/mL
percent of baseline ([5]; 0.5 μg/ml, 4°C, 1 month): 11.2%
TQD concentration in plasma after storage ([5]; 0.5 μg/ml, 4°C, 1 month): 0.056 ± 0.003 µg/mL
percent of baseline ([5]; 0.5 μg/ml, 4°C, 3 months): 3.4%
TQD concentration in plasma after storage ([5]; 0.5 μg/ml, 4°C, 3 months): 0.017 ± 0.001 µg/mL
percent of baseline ([5]; 0.5 μg/ml, 4°C, 24 h): 102%
TQD concentration in plasma after storage ([5]; 0.5 μg/ml, 4°C, 24 h): 0.51 ± 0.023 µg/mL
percent of baseline ([5]; 0.5 μg/ml, RT, 3 months): 1.7%
TQD concentration in plasma after storage ([5]; 0.5 μg/ml, RT, 3 months): 0.008 ± 0.001 µg/mL
percent of baseline ([5]; 0.5 μg/ml, RT, 24 h): 98%
TQD concentration in plasma after storage ([5]; 0.5 μg/ml, RT, 24 h): 0.49 ± 0.033 µg/mL
percent of baseline ([5]; 0.5 μg/ml, −20°C, 1 month): 77.6%
TQD concentration in plasma after storage ([5]; 0.5 μg/ml, −20°C, 1 month): 0.38 ± 0.021 µg/mL
percent of baseline ([5]; 0.5 μg/ml, −20°C, 3 months): 36.4%
TQD concentration in plasma after storage ([5]; 0.5 μg/ml, −20°C, 3 months): 0.18 ± 0.014 µg/mL
percent of baseline ([5]; 0.5 μg/ml, −20°C, 24 h): 99%
TQD concentration in plasma after storage ([5]; 0.5 μg/ml, −20°C, 24 h): 0.49 ± 0.014 µg/mL
percent of baseline ([5]; 0.5 μg/ml, −80°C, 1 month): 82.3%
TQD concentration in plasma after storage ([5]; 0.5 μg/ml, −80°C, 1 month): 0.41 ± 0.030 µg/mL
percent of baseline ([5]; 0.5 μg/ml, −80°C, 3 months): 53.9%
TQD concentration in plasma after storage ([5]; 0.5 μg/ml, −80°C, 3 months): 0.27 ± 0.023 µg/mL
percent of baseline ([5]; 0.5 μg/ml, −80°C, 24 h): 100%
TQD concentration in plasma after storage ([5]; 0.5 μg/ml, −80°C, 24 h): 0.50 ± 0.025 µg/mL
percent of baseline ([5]; 2.0 μg/ml, 4°C, 1 month): 9.5%
TQD concentration in plasma after storage ([5]; 2.0 μg/ml, 4°C, 1 month): 0.19 ± 0.004 µg/mL
percent of baseline ([5]; 2.0 μg/ml, 4°C, 3 months): 5.6%
TQD concentration in plasma after storage ([5]; 2.0 μg/ml, 4°C, 3 months): 0.11 ± 0.006 µg/mL
percent of baseline ([5]; 2.0 μg/ml, 4°C, 24 h): 98.5%
TQD concentration in plasma after storage ([5]; 2.0 μg/ml, 4°C, 24 h): 1.97 ± 0.050 µg/mL
percent of baseline ([5]; 2.0 μg/ml, RT, 1 month): 9.1%
TQD concentration in plasma after storage ([5]; 2.0 μg/ml, RT, 1 month): 0.18 ± 0.003 µg/mL
percent of baseline ([5]; 2.0 μg/ml, RT, 3 months): 2.8%
TQD concentration in plasma after storage ([5]; 2.0 μg/ml, RT, 3 months): 0.054 ± 0.004 µg/mL
percent of baseline ([5]; 2.0 μg/ml, RT, 24 h): 101%
TQD concentration in plasma after storage ([5]; 2.0 μg/ml, RT, 24 h): 2.02 ± 0.081 µg/mL
percent of baseline ([5]; 2.0 μg/ml, −20°C, 1 month): 75.8%
TQD concentration in plasma after storage ([5]; 2.0 μg/ml, −20°C, 1 month): 1.51 ± 0.065 µg/mL
percent of baseline ([5]; 2.0 μg/ml, −20°C, 3 months): 48.3%
TQD concentration in plasma after storage ([5]; 2.0 μg/ml, −20°C, 3 months): 0.97 ± 0.084 µg/mL
percent of baseline ([5]; 2.0 μg/ml, −20°C, 24 h): 99%
TQD concentration in plasma after storage ([5]; 2.0 μg/ml, −20°C, 24 h): 1.98 ± 0.075 µg/mL
percent of baseline ([5]; 2.0 μg/ml, −80°C, 1 month): 80.6%
TQD concentration in plasma after storage ([5]; 2.0 μg/ml, −80°C, 1 month): 1.62 ± 0.068 µg/mL
percent of baseline ([5]; 2.0 μg/ml, −80°C, 3 months): 61.5%
TQD concentration in plasma after storage ([5]; 2.0 μg/ml, −80°C, 3 months): 1.23 ± 0.056 µg/mL
percent of baseline ([5]; 2.0 μg/ml, −80°C, 24 h): 100.5%
TQD concentration in plasma after storage ([5]; 2.0 μg/ml, −80°C, 24 h): 2.01 ± 0.064 µg/mL
concentration dependency of degradation rate in plasma ([5]; 0.1, 0.5 and 2.0 μg/ml): No concentration dependency
stability in plasma on storage longer than 24 h ([5]; 1 month, 3 months, even at −80°C): pronounced degradation
stability in plasma (criterion 95%) ([5]; 24 h at RT, 4°C, −20°C and −80°C): stable
concentration remaining relative to original values ([5]; one month at −20°C): 74-78%
concentration remaining relative to original values ([5]; one month at −80°C): 78-82%
concentration remaining relative to original concentration ([5]; one month of storage at RT or at 4°C): approximately 10%
Vss [6, 8]: 530 L and 571 L and 384 L and 445 L
tmax [6, 8]: 1.38 h and 1.45 h and 1.55 h and 1.40 h
t½ [6, 8]: 33 h and 55 h and 30 h and 31 h
tmax [6, 9]: 2.45 h and 1.83 h and 2.23 h
t½ [6, 9]: 34 h and 26 h and 33 h and 16 h and 35 h
Vss [6, 10]: 521 L and 667 L and 380 L and 616 L
tmax [6, 10]: 2.42 h and 2.28 h and 2.70 h and 2.26 h
t½ [6, 10]: 21 h and 25 h and 30 h and 14 h
dose dependency of plasma exposure AUC0-n ([6]; dose range from 2 to 8 mg/kg i.v.): largely increase linearly
SMILES: COc1cc2c(cc1OC)CN(CCc1ccc(NC(=O)c3cc(OC)c(OC)cc3NC(=O)c3cnc4ccccc4c3)cc1)CC2 [TQD, tariquidar]
inhibition of Pgp-mediated rhodamine 123 efflux from CD56-positive lymphocytes [1]: fully inhibit
increase in (R)-[11C]verapamil brain distribution ([2]; 8 mg/kg TQD dose, healthy subjects, PET): 3 fold
inhibition of Pgp at the human BBB ([2]; 8 mg/kg TQD dose, plateau in concentration-response curve): complete inhibition
pEC50 ([2]; read-out: half-maximum effect concentration (EC50) for functional inhibition of Pgp at the human BBB): 6.17
transport by breast cancer resistance protein (BCRP) [3]: transported
transport by Pgp [4]: transported
CL [6, 8]: 11.29 L/h and 7.39 L/h and 9.22 L/h and 10.11 L/h
CL [6, 9]: 13.99 L/h and 15.15 L/h and 13.53 L/h and 11.35 L/h
Vss [6, 9]: 645 L and 509 L and 680 L and 312 L and 559 L
CL [6, 10]: 15.41 L/h and 16.21 L/h and 20.85 L/h and 22.15 L/h
Cmax ([6]; 8 mg/kg BW i.v. infusion, individual subjects 11-15, plasma): 1920 ng/mL and 1050 ng/mL and 1870 ng/mL and 1660 ng/mL
concentration of possible metabolites in plasma samples ([6]; all plasma samples, 4-8 mg/kg i.v.): below the detection limit; also recorded: could not detect any metabolites
cases of metallic taste in the mouth ([7]; 15 subjects, 4-8 mg/kg i.v.): five cases
heart rate, blood pressure and ECG ([7]; during and after TQD administration): did not significantly change
dose limiting toxicities ([7]; single i.v. doses 4, 6, 8 mg/kg): No dose limiting toxicities
serious or severe AEs [7, 11]: no serious or severe AEs
tolerability [7, 11]: generally well tolerated
blood chemistries, complete blood count and coagulation ([7]; whole study period): No subject had any significant change
